Source: ChEMBL document CHEMBL2429740, “The synthesis and SAR study of phenylalanine-derived (Z)-5-arylmethylidene rhodanines as anti-methicillin-resistant Staphylococcus aureus (MRSA) compounds” (2013)
Converted amounts (≈) assume the structure as drawn.

Columns and labels:
Assay type in all cases: functional
Staphylococcus aureus [1] = assay: Antibacterial activity against methicillin-resistant Staphylococcus aureus ATCC 700698 by microdilution technique
Staphylococcus aureus [2] = assay: Antibacterial activity against methicillin-resistant Staphylococcus aureus CA ATCC BAA-1680 by microdilution technique
Staphylococcus aureus [3] = assay: Antibacterial activity against methicillin-resistant Staphylococcus aureus ATCC 700787 by microdilution technique
Staphylococcus aureus [4] = assay: Antibacterial activity against methicillin-resistant Staphylococcus aureus ST239 HS770 by microdilution technique
Staphylococcus aureus [5] = assay: Antibacterial activity against methicillin-resistant Staphylococcus aureus ATCC 34404 by microdilution technique
Staphylococcus aureus [6] = assay: Antibacterial activity against methicillin-resistant Staphylococcus aureus ATCC BAA-39 by microdilution technique
Staphylococcus aureus [7] = assay: Ratio of MIC for methicillin-resistant Staphylococcus aureus CA ATCC BAA-1680 in absence of 10% FBS to MIC for methicillin-resistant Staphylococcus aureus CA ATCC BAA-1680 in presence of 10% FBS
Procedure, shortened: (§1)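 MIC determined by the same turbidity-based microdilution method, once in standard medium and once in medium with 10% fetal serum added, to probe serum protein binding. The ratio is the MIC without serum over the MIC with serum, for each strain.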

Staphylococcus aureus [8] = assay: Ratio of MIC for methicillin-resistant Staphylococcus aureus ATCC 700698 in absence of 10% FBS to MIC for methicillin-resistant Staphylococcus aureus ATCC 700698 in presence of 10% FBS; procedure, shortened: as §1
Staphylococcus aureus [9] = assay: Ratio of MIC for methicillin-resistant Staphylococcus aureus ATCC BAA-39 in absence of 10% FBS to MIC for methicillin-resistant Staphylococcus aureus ATCC BAA-39 in presence of 10% FBS; procedure, shortened: as §1
Staphylococcus aureus [10] = assay: Ratio of MIC for methicillin-resistant Staphylococcus aureus ATCC 34404 in absence of 10% FBS to MIC for methicillin-resistant Staphylococcus aureus ATCC 34404 in presence of 10% FBS; procedure, shortened: as §1
Staphylococcus aureus [11] = assay: Ratio of MIC for methicillin-resistant Staphylococcus aureus ST239 HS770 in absence of 10% FBS to MIC for methicillin-resistant Staphylococcus aureus ST239 HS770 in presence of 10% FBS; procedure, shortened: as §1
Staphylococcus aureus [12] = assay: Ratio of MIC for methicillin-resistant Staphylococcus aureus ATCC 700787 in absence of 10% FBS to MIC for methicillin-resistant Staphylococcus aureus ATCC 700787 in presence of 10% FBS; procedure, shortened: as §1

Compound | MIC (Staphylococcus aureus [1]) | MIC (Staphylococcus aureus [2]) | MIC (Staphylococcus aureus [3]) | MIC (Staphylococcus aureus [4]) | MIC (Staphylococcus aureus [5]) | MIC (Staphylococcus aureus [6]) | Ratio (Staphylococcus aureus [7]) | Ratio (Staphylococcus aureus [8]) | Ratio (Staphylococcus aureus [9]) | Ratio (Staphylococcus aureus [10]) | Ratio (Staphylococcus aureus [11]) | Ratio (Staphylococcus aureus [12])
O=C(O)[C@H](Cc1ccccc1)N1C(=O)/C(=C/c2ccccc2OCCc2ccccc2)SC1=S | 7.8 µg/mL (≈ 15.9 µM) | 7.8 µg/mL (≈ 15.9 µM) | 15.6 µg/mL (≈ 31.9 µM) | 15.6 µg/mL (≈ 31.9 µM) | 15.6 µg/mL (≈ 31.9 µM) | 15.6 µg/mL (≈ 31.9 µM) |  |  |  |  |  | 
O=C(O)[C@@H](Cc1ccccc1)N1C(=O)/C(=C/c2cccc(Oc3cccc(Cl)c3)c2)SC1=S | 3.9 µg/mL (≈ 7.86 µM) | 1.95 µg/mL (≈ 3.93 µM) | 3.9 µg/mL (≈ 7.86 µM) | 1.95 µg/mL (≈ 3.93 µM) | 0.98 µg/mL (≈ 1.98 µM) | 1.95 µg/mL (≈ 3.93 µM) | 2 | 2 | 2 | 2 | 2 | 2
O=C(O)[C@H](Cc1ccccc1)N1C(=O)/C(=C/c2ccccc2-c2ccccc2)SC1=S | 15.6 µg/mL (≈ 35 µM) | 7.8 µg/mL (≈ 17.5 µM) | 15.6 µg/mL (≈ 35 µM) | 7.8 µg/mL (≈ 17.5 µM) | 7.8 µg/mL (≈ 17.5 µM) | 7.8 µg/mL (≈ 17.5 µM) |  |  |  |  |  | 
O=C(O)[C@@H](Cc1ccccc1)N1C(=O)/C(=C/c2cccc(Oc3ccc(Cl)cc3)c2)SC1=S | 3.9 µg/mL (≈ 7.86 µM) | 1.95 µg/mL (≈ 3.93 µM) | 3.9 µg/mL (≈ 7.86 µM) | 1.95 µg/mL (≈ 3.93 µM) | 1.95 µg/mL (≈ 3.93 µM) | 1.95 µg/mL (≈ 3.93 µM) |  |  |  |  |  | 
O=C(O)[C@H](Cc1ccccc1)N1C(=O)/C(=C/c2ccc(Oc3ccccc3)cc2)SC1=S | 1.95 µg/mL (≈ 4.22 µM) | 1.95 µg/mL (≈ 4.22 µM) | 7.8 µg/mL (≈ 16.9 µM) | 7.8 µg/mL (≈ 16.9 µM) | 1.95 µg/mL (≈ 4.22 µM) | 3.9 µg/mL (≈ 8.45 µM) |  |  |  |  |  | 
COc1ccc(Oc2cccc(/C=C3\SC(=S)N([C@@H](Cc4ccccc4)C(=O)O)C3=O)c2)cc1 | 7.8 µg/mL (≈ 15.9 µM) | 15.6 µg/mL (≈ 31.7 µM) | 7.8 µg/mL (≈ 15.9 µM) |  | 7.8 µg/mL (≈ 15.9 µM) | 7.8 µg/mL (≈ 15.9 µM) |  |  |  |  |  | 
O=C(O)[C@H](Cc1ccccc1)N1C(=O)/C(=C/c2cccc(-c3ccc(Cl)c(Cl)c3)c2)SC1=S | 7.8 µg/mL (≈ 15.2 µM) | 7.8 µg/mL (≈ 15.2 µM) | 3.9 µg/mL (≈ 7.58 µM) | 1.95 µg/mL (≈ 3.79 µM) | 3.9 µg/mL (≈ 7.58 µM) | 3.9 µg/mL (≈ 7.58 µM) |  |  |  |  |  | 
O=C(O)[C@@H](Cc1ccccc1)N1C(=O)/C(=C/c2cccc(Oc3ccc(F)cc3)c2)SC1=S | 1.95 µg/mL (≈ 4.07 µM) | 1.95 µg/mL (≈ 4.07 µM) | 1.95 µg/mL (≈ 4.07 µM) | 1.95 µg/mL (≈ 4.07 µM) | 1.95 µg/mL (≈ 4.07 µM) | 1.95 µg/mL (≈ 4.07 µM) |  |  |  |  |  | 
CC1(C)S[C@@H]2[C@H](NC(=O)Cc3ccccc3)C(=O)N2[C@H]1C(=O)O [PENICILLIN G] | 15.6 µg/mL (≈ 46.7 µM) | 125 µg/mL (≈ 374 µM) | 62.5 µg/mL (≈ 187 µM) | 250 µg/mL (≈ 748 µM) | 31.2 µg/mL (≈ 93.5 µM) | 62.5 µg/mL (≈ 187 µM) |  |  |  |  |  | 
O=C(O)[C@H](Cc1ccccc1)N1C(=O)/C(=C/c2cccc(-c3nccs3)c2)SC1=S | 31.2 µg/mL (≈ 69 µM) | 31.2 µg/mL (≈ 69 µM) | 31.2 µg/mL (≈ 69 µM) | 3.9 µg/mL (≈ 8.62 µM) | 15.6 µg/mL (≈ 34.5 µM) | 7.8 µg/mL (≈ 17.2 µM) |  |  |  |  |  | 
O=C(O)[C@H](Cc1ccccc1)N1C(=O)/C(=C/c2ccccc2Oc2ccc(Cl)c(Cl)c2)SC1=S | 7.8 µg/mL (≈ 14.7 µM) | 3.9 µg/mL (≈ 7.35 µM) | 3.9 µg/mL (≈ 7.35 µM) | 1.95 µg/mL (≈ 3.68 µM) | 3.9 µg/mL (≈ 7.35 µM) | 3.9 µg/mL (≈ 7.35 µM) |  |  |  |  |  | 
O=C(O)[C@@H](Cc1ccccc1)N1C(=O)/C(=C/c2cccc(Oc3ccccc3)c2)SC1=S | 1.95 µg/mL (≈ 4.22 µM) | 1.95 µg/mL (≈ 4.22 µM) | 3.9 µg/mL (≈ 8.45 µM) | 3.9 µg/mL (≈ 8.45 µM) | 3.9 µg/mL (≈ 8.45 µM) | 3.9 µg/mL (≈ 8.45 µM) |  |  |  |  |  | 
O=C(O)[C@H](Cc1ccccc1)N1C(=O)/C(=C/c2ccccc2OCc2ccccc2)SC1=S | 7.8 µg/mL (≈ 16.4 µM) | 7.8 µg/mL (≈ 16.4 µM) | 15.6 µg/mL (≈ 32.8 µM) | 7.8 µg/mL (≈ 16.4 µM) | 7.8 µg/mL (≈ 16.4 µM) | 15.6 µg/mL (≈ 32.8 µM) |  |  |  |  |  | 
O=C(O)[C@H](Cc1ccccc1)N1C(=O)/C(=C/c2cccc(-c3ccccc3)c2)SC1=S | 1.95 µg/mL (≈ 4.38 µM) | 1.95 µg/mL (≈ 4.38 µM) | 1.95 µg/mL (≈ 4.38 µM) | 1.95 µg/mL (≈ 4.38 µM) | 0.98 µg/mL (≈ 2.2 µM) | 0.98 µg/mL (≈ 2.2 µM) | 2 | 2 | 2 | 2 | 2 | 2
O=C(O)[C@@H](Cc1ccccc1)N1C(=O)/C(=C/c2cccc(Oc3ccc(Cl)c(Cl)c3)c2)SC1=S | 1.95 µg/mL (≈ 3.68 µM) | 3.9 µg/mL (≈ 7.35 µM) | 15.6 µg/mL (≈ 29.4 µM) | 3.9 µg/mL (≈ 7.35 µM) | 1.95 µg/mL (≈ 3.68 µM) | 1.95 µg/mL (≈ 3.68 µM) |  |  |  |  |  | 
